NR2E3 ag-1: NR2E3 (human) agonism; GST-NR2E3/biotin-RetCOR TR-FRET, 1536-well; inhibition of corepressor binding, % at 4.78 µM; 0.12% of 320,000 active; AID 2300;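 active means percent inhibition above the cutoff of mean plus 3 SD of all tested compounds, set per screening campaign, cut at about 20% in these data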;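 further: 0% = DMSO wells and 100% = biotin wells as full block of FRET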
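Material: NR2E3–RetCOR corepressor complex / Incubation: Compound–protein incubation for 5 h at 4 °C / Dosing: compound at 4.8 µM, single dose / Detection: time-resolved FRET / Benchmarks: high control biotin, low control 0.6% DMSO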
CHT PAM: allosteric activators of human choline transporter CHT. CHT-expressing cells, membrane potential dye, choline EC20; stronger effect = higher value; LV-AA mutant CHT in HEK293 cells. B-score at 10 µM. 0.49% of 310,000 active;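 active means initial fluorescence not abnormally high and integrated response B-score, plate-corrected, over 3 SD above library mean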
GalR3 antagonist: antagonists of human GalR3; O60755; 0.44% of 360,000 active; HEK293 GalR3-CNG cAMP membrane potential fluorescence; galR3 body fused to GalR1 C-terminus; AID 651719; inhibition, % at 3 µM;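 active means inhibition above the screen-wide average plus 3 SD, cut at about 13% in these data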;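 further: forskolin and galanin both at EC90 stimulate the cells; cAMP rise reported by CNG channel membrane potential dye signal; 0% = forskolin plus galanin with DMSO and 100% = forskolin alone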
NR2F2 inh: NR2F2 (human) inhibition, primary screen; P24468; HEK293T NGFI-A luciferase reporter, luminescence; AID 686940; 0.7% of 370,000 active; inhibition, % at 8.6 µM;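 active means inhibition above a per-plate cutoff, mean inhibition of test wells between control levels plus 3 SD, cut at about 38% in these data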;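 further: cells cotransfected with COUP-TFII expression vector driving the NGFI-A reporter; 0% = median of COUP-TF2 test wells and 100% = reporter-only cells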
Target sequence (P24468 whole entry, looked up): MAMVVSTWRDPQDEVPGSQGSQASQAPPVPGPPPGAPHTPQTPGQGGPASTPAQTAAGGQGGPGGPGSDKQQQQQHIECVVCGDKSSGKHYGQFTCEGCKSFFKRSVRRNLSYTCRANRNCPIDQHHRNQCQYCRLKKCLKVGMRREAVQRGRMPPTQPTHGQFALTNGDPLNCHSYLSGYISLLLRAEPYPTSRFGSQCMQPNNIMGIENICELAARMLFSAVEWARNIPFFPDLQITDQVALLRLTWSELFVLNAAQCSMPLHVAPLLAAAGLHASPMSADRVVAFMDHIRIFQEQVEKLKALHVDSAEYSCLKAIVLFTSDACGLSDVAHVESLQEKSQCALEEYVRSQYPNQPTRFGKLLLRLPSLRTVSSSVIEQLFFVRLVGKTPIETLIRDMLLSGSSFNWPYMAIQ
CHT inh: human CHT choline transport inhibition; AID 488975; CHT-expressing cells, membrane potential dye, choline response; stronger effect = lower value; B-score at 10 µM; 0.86% of 310,000 active;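 active means B-score over 3 SD under the library average, and starting fluorescence ratio not unusually high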;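 further: choline stimulus applied at its EC90 after an EC20 pre-addition; B-score computed on integrated fluorescence ratio after choline addition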
NR2E3 ag-2: agonists of human NR2E3 nuclear receptor; CHO-S Gal4-NCOR/VP16-NR2E3 two-hybrid, luciferase; inhibition of corepressor binding, % at 3.98 µM; Q9Y5X4; 0.35% of 360,000 active;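 active means inhibition above the mean of all tested compounds plus 3 SD, cut at about 70% in these data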;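 further: 0% = DMSO with NR2E3 transfected cells and 100% = cells lacking NR2E3 construct; higher means lower luciferase signal from less NR2E3 corepressor binding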
VP16 Luc counter: counter-screen for COUP-TFII antagonists: inhibitors of VP16; shares compounds with NR2F2 inh; HEK293 Gal4-VP16 luciferase reporter, luminescence; inhibition, % at 8.5 µM; 25% of 2,500 active; AID 687007; in the data active means inhibition above about 13%
NR2F2 inh conf: confirmation of human COUP-TFII (NR2F2) inhibitors. AID 687008. HEK293 NGFI-A luciferase reporter, luminescence. 45% of 2,500 active. shares compounds with NR2F2 inh. inhibition, % at 8.5 µM;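 active means mean inhibition over three repeats above a set limit taken from the earlier primary screen, cut at about 38% in these data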;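 further: 100% = cells given the luciferase reporter alone without the COUP-TF2 vector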
* = called active by the depositor; i = inactive; . = not tested or not shown. Most compounds without a hit are left out; they make up all but 2.3% or so of the library.

SMILES	NR2E3 ag-1	CHT PAM	GalR3 antagonist	NR2F2 inh	CHT inh	NR2E3 ag-2	VP16 Luc counter	NR2F2 inh conf
O=C(Nc1nc(-c2ccc(S(=O)(=O)N3CCCCCC3)cc2)cs1)c1cccs1	-1	i	-2	55*	i	-4	4	26
CN1CCc2c(sc(N)c2C(=O)O)C1	2	i	0	-11	i	-14	.	.
Cc1c(CCC(=O)N2CCC(C(=O)O)CC2)c(=O)oc2cc3oc4c(c3cc12)CCCC4	2	i	-1	61*	i	-15	12	28
O=C(Cn1nnc(-c2ccccc2F)n1)Nc1ccc(F)cc1F	.	.	.	4	.	.	.	.
Cc1ccc2[nH]c3c(NCc4ccccc4)ncnc3c2c1	.	i	-1	48*	i	.	-59	-18
CCN(CC)C(=O)CC[C@@H]1CC[C@]2(CCCN(Cc3ccncc3)C2)O1	.	.	.	-15	.	.	.	.
COc1ccc(-n2c(SCC(=O)N/N=C(/C)c3cccc(O)c3)nc3ccccc3c2=O)cc1	.	.	.	-7	.	.	.	.
CCOc1ccc(CCNC(=O)c2cc3sccc3n2CC)cc1OC	.	.	.	57*	.	.	-10	20
CN1CCN(C(=O)c2ccc3c(c2)N(C)C(=O)/C(=C/c2cccc(Cl)c2)S3)CC1	1	i	-1	3	i	-14	.	.
O=C1CCC[C@H]2C[C@H](NCc3ccc(F)cc3F)CC[C@]23CCCN13	.	.	.	-8	.	.	.	.
COc1ccc(CCNC(=O)C(=O)NCC2OCCN2S(=O)(=O)c2ccc(Cl)cc2)cc1OC (stereo not given)	2	i	.	42*	i	-17	3	17
Cc1ccc(C(=O)CN2C(=O)c3ccccc3S2(=O)=O)cc1	1	i	4	74*	i	37	77*	91*
c1ccc(-c2ccc(-c3nc(-c4ccccn4)no3)cc2)cc1	2	i	-13	63*	i	31	71*	88*
NC(=Nc1nc(-c2ccccn2)cc2ccccc12)c1ccccn1	.	.	-5	42*	.	45	-8	-2
C=C1C(=O)O[C@H]2C[C@H]1[C@@H](OC(C)=O)C/C(C)=C/CC/C(C)=C\CC[C@]2(C)O	.	.	-1	40*	.	29	32*	38*
CC(C)(C)NS(=O)(=O)c1ccc(NC(=O)Cc2ccccc2[N+](=O)[O-])cc1	-2	i	3	-7	i	6	.	.
CN(Cc1ccccc1)C(=O)OCc1cn(Cc2ccccc2F)nn1	.	.	.	4	.	.	.	.
Cc1c(C)c2ccc(OCC(=O)Nc3ccccn3)c(C)c2oc1=O	-3	i	-7	78*	i	-14	82*	98*
Cc1ccc(NC(=O)NNC(=O)CCn2nc(C)c([N+](=O)[O-])c2C)cc1C	.	.	.	6	.	.	.	.
O=C(Nc1ccc2ncccc2c1)c1cc(-c2ccc(Cl)cc2)nc2ccccc12	.	.	.	-5	.	.	.	.
CCCCOc1ccc(Br)cc1CSC(=N)N	.	.	23*	76*	.	47	4	44*
O=C1C(Cl)=C(Nc2ccc3cn[nH]c3c2)C(=O)c2ccccc21	-6	i	-8	41*	i	-99	-18	-46
COc1ccc(OC)c(/C=C2\SC(=S)N(NS(=O)(=O)c3ccc(C)cc3)C2=O)c1	-4	i	-10	16	i	-23	.	.
CCOC(=O)[C@@]12CCCC=C1N(CCc1ccc(Cl)cc1)C(=O)[C@H]2CC(=O)N1CCCCC1	.	.	.	30	.	.	.	.
CCOC(=O)[C@@]12CN(C(=O)OC(C)(C)C)CC=C1N(Cc1ccc(OC)cc1)C(=O)[C@H]2CC(=O)NCc1cccs1	.	.	.	5	.	.	.	.
C=CC(=O)N1C/C(=C/c2ccc(Cl)cc2)C(=O)/C(=C\c2ccc(Cl)cc2)C1	.	.	-3	90*	.	21	85*	102*
